Reference: ChEMBL document CHEMBL3286314, “Tetraoxane-pyrimidine nitrile hybrids as dual stage antimalarials” (J Med Chem, 2014)
pIC50: −log10 of the molar value. Activity calls are given as the source filed them. No cut-off for these calls is given here.

Experiments:
[1] = tested on: Plasmodium falciparum; experiment: Antiplasmodial activity against chloroquine-sensitive Plasmodium falciparum 3D7 after 48 hrs by FACS analysis; type: functional, organism-based; conditions: 3D7, 48 h
[2] = Selectivity index, ratio of CC50 for HEK293T cells to IC50 for chloroquine-resistant Plasmodium falciparum W2; type: functional, HEK-293T
In short: (§1)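 SI taken as in vitro cytotoxicity IC50 on HEK293T or NIH3T3 cells divided by the P. falciparum W2 growth-inhibition IC50.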

[3] = Cytotoxicity against mouse NIH/3T3 cells; type: cell-based, NIH3T3
[4] = tested on: Plasmodium falciparum; experiment: Antiplasmodial activity against chloroquine-resistant Plasmodium falciparum W2 after 48 hrs by FACS analysis; type: functional, organism-based; conditions: W2, 48 h
In short: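 Synchronized ring-stage parasites cultured 48 h with multiple compound concentrations (from 1000× DMSO stocks) in RPMI 1640 with 10% human serum. Fixed in 1% formaldehyde/PBS pH 7.4 for 48 h at room temperature, stained with YOYO-1 (1 nM) in 0.1% Triton X-100/PBS. Parasitemia read by flow cytometry; IC50 from curve fits of percentage of control parasitemia.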

[5] = Selectivity index, ratio of CC50 for mouse NIH/3T3 cells to IC50 for chloroquine-resistant Plasmodium falciparum W2; type: functional; in short: as §1
[6] = tested on: Plasmodium falciparum; experiment: Antiplasmodial activity against atovaquone-resistant Plasmodium falciparum FCR3 after 48 hrs by FACS analysis; type: functional, organism-based; conditions: FCR3, 48 h
[7] = tested on: Plasmodium falciparum; experiment: Inhibition of falcipain-2-mediated hemoglobin degradation in ring stage Plasmodium falciparum assessed as development of swollen digestive vacuoles at 123 nM after 24 hrs
In short: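 Cultured parasites exposed to 123 nM compound for 24 h starting at ring stage. Examined for swollen digestive vacuoles with erythrocyte-cytoplasm staining characteristics.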

[8] = Cytotoxicity against HEK293T cells; type: cell-based, HEK-293T; conditions: human
[9] = Inhibition of Plasmodium falciparum recombinant falcipain-2 after 30 mins by spectrofluorometric analysis
In short: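 Recombinant falcipain-2 (~1 nM) preincubated 30 min at room temperature with inhibitor (from 100× DMSO stocks) in 100 mM sodium acetate pH 5.5, 10 mM dithiothreitol. Then Z-Leu-Arg-AMC substrate added (final 25 μM). Fluorescence monitored continuously for 30 min at room temperature; IC50 from activity plots.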

[10] = tested on: Plasmodium berghei; experiment: Antiplasmodial activity against liver stage Plasmodium berghei infected in human HuH7 cells assessed as decrease in parasite load at 2 uM treated for 1 hr prior to infection measured after 48 hrs by luciferase luminescence assay; conditions: Huh-7
[11] = tested on: Plasmodium berghei; experiment: Antiplasmodial activity against liver stage Plasmodium berghei infected in human HuH7 cells assessed as decrease in parasite load at 10 uM treated for 1 hr prior to infection measured after 48 hrs by luciferase luminescence assay; conditions: Huh-7
[12] = tested on: Plasmodium berghei; experiment: Antiplasmodial activity against Plasmodium berghei ANKA infected in C57Bl/6J mouse assessed as parasitemia level at 30 mg/kg/day, ip qd for 5 days measured on day 8 post-infection by microscopic/flow cytometric analysis; type: functional, organism-based
In short: (§2)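 C57Bl/6J mice infected intraperitoneally with 2 × 10^6 GFP-expressing P. berghei ANKA-infected erythrocytes. Treatment started at parasitemia ca. 3.9% (day 4 postinfection): 30 mg/kg bw once daily ip for 5 days. Controls received equivalent drug vehicle. Parasitemia was followed daily by microscopy and flow cytometry; disease symptoms and survival were also recorded daily.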

[13] = tested on: Plasmodium berghei; experiment: Antiplasmodial activity against Plasmodium berghei ANKA infected in C57Bl/6J mouse assessed as survival at 30 mg/kg/day, ip qd for 5 days measured on day 18 post-infection; type: functional, organism-based; in short: as §2
[14] = Half life of the compound in 18 equiv of FeSO4 in aqueous acetonitrile assessed as N'-(5-bromo-2-cyanopyrimidin-4-yl)-N'-isobutyl-4-oxocyclohexanecarbohydrazide level by LC-MS analysis; type: physicochemical; conditions: buffer
In short: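 Aqueous solution of compound treated with high concentration of iron(II) sulfate; mixture analysed by LCMS. Decomposition to the ketone product fitted to first-order decay kinetics to give the half-life.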

[15] = tested on: Plasmodium berghei; experiment: Antiplasmodial activity against Plasmodium berghei ANKA infected in C57Bl/6J mouse assessed as parasitemia level at 30 mg/kg/day, ip qd for 5 days measured on day 18 post-infection by microscopic/flow cytometric analysis; type: functional; conditions: route intraperitoneal; in short: as §2

| Compound | pIC50 [1] | Ratio CC50/IC50 [2] | CC50 [3] [nM] | pIC50 [4] | Ratio CC50/IC50 [5] | pIC50 [6] | inhibition [7] | CC50 [8] [nM] | pIC50 [9] | Activity [10] | Activity [11] | Activity [12] | Activity [13] | t1/2 [14] [h] | Activity [15] [%] |
| --- | --- | --- | --- | --- | --- | --- | --- | --- | --- | --- | --- | --- | --- | --- | --- |
| N#Cc1ncc(Br)c(N(NC(=O)C2CCC3(CC2)OOC2(OO3)C3CC4CC(C3)CC2C4)C2CCCCC2)n1 (stereo not given) | 7.11 | >4464 | 1400 | 7.65 | 63 | 7.09 | Active | > 100000 | 7.60 |  |  |  |  |  |  |
| CC(C)CN(NC(=O)CC1CCC2(CC1)OOC1(OO2)C2CC3CC(C2)CC1C3)c1nc(C#N)ncc1Br (stereo not given) | 7.72 | 3750 | 2300 | 7.64 | 101 |  | Active | 85500 | 7.02 |  |  |  |  |  |  |
| CC(C)CN(NC(=O)C1CCC(=O)CC1)c1nc(C#N)ncc1Br | 7.32 | >2079 | > 100000 | 7.32 | >2079 |  | Active | > 100000 | 7.23 | Active | Active |  |  |  |  |
| CC(C)CN(NC(=O)C1CCC2(CC1)OOC1(OO2)C2CC3CC(C2)CC1C3)c1ccnc(C#N)n1 (stereo not given) | 7.88 | >2114 | 900 | 7.33 | 19 | 7.52 | inactive | > 100000 | 6.04 |  |  |  |  |  |  |
| CC(C)CN(NC(=O)C1CCC2(CC1)OOC1(OO2)C2CC3CC(C2)CC1C3)c1nc(C#N)ncc1Cl (stereo not given) | 7.09 | >2959 | 4500 | 7.47 | 133 | 7.27 | Active | > 100000 | 8.47 |  |  | Active | Active | 5.1 | 51 |
| O=C1C(O)=C([C@H]2CC[C@H](c3ccc(Cl)cc3)CC2)C(=O)c2ccccc21 |  |  |  |  |  |  |  |  |  | Active |  |  |  |  |  |
| CC(C)CN(NC(=O)C1CCC2(CC1)OOC1(OO2)C2CC3CC(C2)CC1C3)c1nc(C#N)ncc1Br (stereo not given) | 7.24 | >10000 | 8000 | 8.01 | 816 |  | Active | > 100000 | 7.79 |  |  |  |  |  |  |
| N#Cc1ncc(Br)c(N(CC2CCCC2)NC(=O)C2CCC3(CC2)OOC2(OO3)C3CC4CC(C3)CC2C4)n1 (stereo not given) | 7.15 | >3390 | 5500 | 7.53 | 186 |  |  | > 100000 | 6.95 |  |  |  |  |  |  |
| C[C@@H]1CC[C@H]2[C@@H](C)C(=O)O[C@@H]3O[C@@]4(C)CC[C@@H]1[C@]32OO4 [ARTEMISININ] | 7.44 |  |  | 7.85 |  | 8.11 |  |  |  | inactive | inactive |  |  |  |  |
| COc1cc(NC(C)CCCN)c2ncccc2c1 (stereo not given) |  |  |  |  |  |  |  |  |  |  | Active |  |  |  |  |
| CC(C)CN(NC(=O)C1CCC2(CC1)OOC1(OO2)C2CC3CC(C2)CC1C3)c1cc(Cl)nc(C#N)n1 (stereo not given) | 7.55 | >2045 | 1700 | 7.31 | 35 | 7.42 | inactive | > 100000 | 6.01 |  |  |  |  |  |  |
